Reference: ChEMBL document CHEMBL3259598, “Lignan dicarboxylates and terpenoids from the flower buds of Cananga odorata and their inhibitory effects on melanogenesis” (J Nat Prod, 2014)

Tests used:
[1] = Inhibition of melanogenesis in mouse B16-4A5 cells at 1 uM after 72 hrs by spectrophotometry relative to control; format: functional; conditions: B16-4A5, 72 h
Procedure, shortened: (§1)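 Murine B16 melanoma 4A5 cells seeded at 2.0 × 10^4 cells/well in 24-well plates and cultured 24 h, then given test compound (DMSO, final 0.1%) plus 1 mM theophylline for 72 h. Cells trypsinized, washed and lysed in 1 M NaOH at 80 °C for 30 min; lysate absorbance read at 405 nm. Inhibition is corrected for cell viability, mean ± SEM (n = 4); IC50 determined graphically.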

[2] = Inhibition of melanogenesis in mouse B16-4A5 cells at 100 uM after 72 hrs by spectrophotometry relative to control; format: functional; conditions: B16-4A5, 72 h; procedure, shortened: as §1
[3] = Inhibition of melanogenesis in mouse B16-4A5 cells at 30 uM after 72 hrs by spectrophotometry relative to control; format: functional; conditions: B16-4A5, 72 h; procedure, shortened: as §1
[4] = Inhibition of melanogenesis in mouse B16-4A5 cells at 10 uM after 72 hrs by spectrophotometry relative to control; format: functional; conditions: B16-4A5, 72 h; procedure, shortened: as §1
[5] = Cytotoxicity against mouse B16-4A5 cells assessed as viable cells at 30 uM after 72 hrs by WST-8 assay; format: cell-based; conditions: read-out: Activity
Procedure, shortened: (§2)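 B16 melanoma 4A5 cells (DMEM, 4.5 g/L glucose, 10% FBS, 37 °C, 5% CO2) seeded at 5.0 × 10^4 cells/well in 96-well plates, grown 24 h, then exposed to test compound (DMSO, final 0.1%) for 70 h. After a PBS wash, cells were given DMEM plus WST-8 for 2 h more. Formazan read at 450 nm (reference 655 nm).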

[6] = Inhibition of melanogenesis in mouse B16-4A5 cells at 3 uM after 72 hrs by spectrophotometry relative to control; format: functional; conditions: B16-4A5, 72 h; procedure, shortened: as §1
[7] = Inhibition of melanogenesis in mouse B16-4A5 cells after 72 hrs by spectrophotometry relative to control; format: functional, cell-based; procedure, shortened: as §1
[8] = Cytotoxicity against mouse B16-4A5 cells assessed as viable cells at 10 uM after 72 hrs by WST-8 assay; format: cell-based; conditions: read-out: Activity; procedure, shortened: as §2
[9] = Inhibition of melanogenesis in mouse B16-4A5 cells at 1000 uM after 72 hrs by spectrophotometry relative to control; format: functional; conditions: B16-4A5, 72 h
Procedure, shortened: (§3)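 B16 melanoma 4A5 cells were grown in DMEM (4.5 g/L glucose) with 10% FBS and penicillin/streptomycin at 37 °C, 5% CO2, then seeded at 2.0 × 10^4 cells/well. After 24 h, compound (DMSO stock, 0.1% DMSO final) was added with 1 mM theophylline for 72 h. Cells were trypsinized, washed, lysed in 1 M NaOH (80 °C, 30 min) and read at 405 nm. Inhibition was corrected for WST-8 viability; mean ± SEM, n = 4.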

[10] = Inhibition of melanogenesis in mouse B16-4A5 cells at 300 uM after 72 hrs by spectrophotometry relative to control; format: functional; conditions: B16-4A5, 72 h; procedure, shortened: as §3
[11] = Mus musculus, B16-4A5, 72 h, read-out: IC50

| SMILES | inhibition at 1 µM [1] [%] | inhibition at 100 µM [2] [%] | inhibition at 30 µM [3] [%] | inhibition at 10 µM [4] [%] | viability at 72 h, 30 µM [5] [%] | inhibition at 3 µM [6] [%] | IC50 [7] [µM] | IC50 [7, 11] [µM] | viability at 72 h, 10 µM [8] [%] | inhibition at 1000 µM [9] [%] | inhibition at 300 µM [10] [%] |
| --- | --- | --- | --- | --- | --- | --- | --- | --- | --- | --- | --- |
| CC(C)[C@@H]1CC[C@@](C)(O)[C@H]2CCC(C=O)=C[C@@H]12 | 19.2 | 66.3 | 50.8 | 35.8 | > 80.3 | 29.9 | 26.2 | – | – | – | – |
| O=C[C@]1(/C=C\O[C@@H]2O[C@H](CO)[C@@H](O)[C@H](O)[C@H]2O)CC[C@H](COC(=O)C2=Cc3ccc(O)c(O)c3[C@@H](c3ccc(O)cc3)[C@@H]2C(=O)OC[C@H]2CC[C@](C=O)(/C=C\O[C@@H]3O[C@H](CO)[C@@H](O)[C@H](O)[C@H]3O)[C@@H](O)C2)C[C@@H]1O | 12.8 | -27.9 | 8.4 | 9.4 | > 80.3 | 14.9 | > 100 | – | – | – | – |
| CO[C@H]1C[C@]2(CC[C@H](COC(=O)/C=C/c3ccc(O)c(O)c3)C[C@@H]2O)[C@H](OC)O1 | 13.5 | 81.2 | 60 | 36.4 | > 80.3 | 16.9 | 19.3 | – | – | – | – |
| CO[C@@H]1C[C@]2(CC[C@H](COC(=O)/C=C/c3ccc(O)c(O)c3)C[C@@H]2O)[C@@H](OC)O1 | 34.7 | 66.8 | 62.8 | 65.2 | > 95.2 | 42.8 | 3.6 | – | – | – | – |
| O=C(OC[C@H]1CC[C@](CO)(CCO)[C@@H](O)C1)C(=C/c1ccc(O)cc1)/C(=C\c1ccc(O)c(O)c1)C(=O)OC[C@H]1CC[C@](CO)(CCO)[C@@H](O)C1 | 36.1 | 44.2 | 49.8 | 59 | > 95.2 | 45 | – | 5 | – | – | – |
| C=C1/C=C/[C@H](C(C)C)CCC(=C)[C@H](O)CC1 | 28.9 | 62.2 | 61.2 | 40.6 | > 95.2 | 30.5 | 17.3 | – | – | – | – |
| CC(C)[C@H]1CC[C@]2(C)C(=O)CCC(C=O)=C[C@@H]12 | 45.5 | 80.6 | 68.5 | 57.6 | > 95.2 | 50.3 | 2.5 | – | – | – | – |
| C=C1CC[C@@H](O)[C@]2(C)CC[C@@H](C(C)C)[C@H](O)[C@@H]12 | 42.3 | 59.2 | 54.7 | 53.8 | > 74.5 | 39.7 | 8.4 | – | – | – | – |
| COc1ccc(/C=C(C(=O)OC[C@H]2CC[C@](CO)(CCO)[C@@H](O)C2)\C(=C/c2ccc(OC)c(OC)c2)C(=O)OC[C@H]2CC[C@](CO)(CCO)[C@@H](O)C2)cc1 | 34.4 | -15.7 | -19.9 | 8.1 | 68.8 | 24.1 | – | – | 82 | – | – |
| O=C[C@]1(/C=C\O[C@@H]2O[C@H](CO)[C@@H](O)[C@H](O)[C@H]2O)CC[C@H](COC(=O)C(=C/c2ccc(O)cc2)/C(=C\c2ccc(O)c(O)c2)C(=O)OC[C@H]2CC[C@](C=O)(/C=C\O[C@@H]3O[C@H](CO)[C@@H](O)[C@H](O)[C@H]3O)[C@@H](O)C2)C[C@@H]1O | 28.6 | 16.7 | 34.8 | 31.8 | > 95.2 | 30.2 | > 100 | – | – | – | – |
| O=C(OC[C@H]1CC[C@](CO)(CCO[C@@H]2O[C@H](CO)[C@@H](O)[C@H](O)[C@H]2O)[C@@H](O)C1)C(=C/c1ccc(O)cc1)/C(=C\c1ccc(O)c(O)c1)C(=O)OC[C@H]1CC[C@](CO)(CCO[C@@H]2O[C@H](CO)[C@@H](O)[C@H](O)[C@H]2O)[C@@H](O)C1 | 22.3 | 25.3 | 32.3 | 27.3 | > 80.3 | 27.2 | > 100 | – | – | – | – |
| CC(C)[C@@H]1CC[C@@](C)(O)[C@@H]2CCC(C=O)=C[C@H]21 | 25 | 48.8 | 65.9 | 64 | > 80.3 | 45.5 | 5.1 | – | – | – | – |
| O=C[C@]1(CCO[C@@H]2O[C@H](CO)[C@@H](O)[C@H](O)[C@H]2O)CC[C@H](COC(=O)C(=C/c2ccc(O)cc2)/C(=C\c2ccc(O)c(O)c2)C(=O)OC[C@H]2CC[C@](C=O)(CCO[C@@H]3O[C@H](CO)[C@@H](O)[C@H](O)[C@H]3O)[C@@H](O)C2)C[C@@H]1O | 8.1 | 29.8 | 24.2 | 18.4 | > 95.2 | 18 | – | – | – | – | – |
| CC1(C)C[C@H](OC(=O)c2ccccc2)[C@@]23CC[C@@H](O)[C@@](C)(CC[C@H]12)C3 | 45.3 | – | – | 66.7 | 7.9 | 40.2 | – | 3 | 75.9 | – | – |
| O=C[C@]1(/C=C\O[C@@H]2O[C@H](CO)[C@@H](O)[C@H](O)[C@H]2O)CC[C@H](COC(=O)/C=C/c2ccc(O)c(O)c2)C[C@@H]1O | -3.8 | 12.2 | 11.4 | 9.3 | > 95.2 | -8.5 | > 100 | – | – | – | – |
| COC(=O)C(=C/c1ccc(OC)cc1)/C(=C\c1ccc(OC)c(OC)c1)C(=O)OC | 49 | 11.5 | 35.9 | 43.6 | > 74.5 | 48.4 | – | – | – | – | – |
| OC[C@H]1CC[C@](CO)(CCO[C@@H]2O[C@H](CO)[C@@H](O)[C@H](O)[C@H]2O)[C@@H](O)C1 | 16.1 | -9.4 | -2.5 | 15.3 | > 80.3 | 17.9 | – | – | – | – | – |
| CC(C)[C@H]1CC[C@]2(C)[C@@H](O)CCC(C=O)=C[C@@H]12 | -4.4 | 58.8 | 37.7 | 14.7 | > 80.3 | 9.2 | 57.5 | – | – | – | – |
| CC(C)[C@@H]1CC[C@@]2(C)[C@H](O)CCC(C=O)=C[C@@H]12 [APHANAMOL II] | 37.6 | 42.1 | 28.3 | 32.9 | > 74.5 | 34.3 | > 100 | – | – | – | – |
| OCC[C@@]1(CO)CC[C@H](CO)C[C@@H]1O | 45 | 25.6 | 51.6 | 55.9 | > 95.2 | 55.1 | – | 2 | – | – | – |
| OC[C@H]1O[C@@H](Oc2ccc(O)cc2)[C@H](O)[C@@H](O)[C@@H]1O [ARBUTIN] | – | 38.1 | 20.4 | 10.6 | – | – | – | 174 | – | 83.7 | 61.5 |
| O=C[C@]1(/C=C\O[C@@H]2O[C@H](CO)[C@@H](O)[C@H](O)[C@H]2O)CC[C@H](COC(=O)C2=Cc3cc(O)c(O)cc3[C@@H](c3ccc(O)cc3)[C@@H]2C(=O)OC[C@H]2CC[C@](C=O)(/C=C\O[C@@H]3O[C@H](CO)[C@@H](O)[C@H](O)[C@H]3O)[C@@H](O)C2)C[C@@H]1O | 9.2 | 8.7 | 2.9 | 3.6 | > 80.3 | 8.7 | > 100 | – | – | – | – |
